Measurements published in article PMC11359625 (ACS Omega, 2024).
Converted amounts (≈) assume the structure as drawn. Like-named read-outs stand apart in the source and are kept apart here.

Legend:
AR [1] = conditions: cited from earlier work
polyol pathway = conditions: cited from earlier work
human lens AR = conditions: at a dose of 5 μM; cited from earlier work
PTP1B [2] = conditions: cited from earlier work
PTP1B [3] = conditions: cited from earlier work; remark: listed apart in the source
AR [4] = conditions: read-out: IC50 AR inhibition; in vitro; cited from earlier work
human recombinant AR = conditions: cited from earlier work
C57BL/KsJ-db/db mice = conditions: 20 and 40 mg/kg body weight; cited from earlier work
HepG2 cells [5] = test: MTT cytotoxicity assay; type: cell-based; conditions: up to 50 μM, 24 h
Procedure, shortened: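 Normal HepG2 cells seeded at 5 × 10³ cells/well and grown 24 h. Test compound in DMSO added at […] for 24 h. MTT then added, and absorbance used to calculate percent cell viability.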

[6] = test system: PTP1B mRNA in IR-HepG2 cells; test: PTP1B mRNA expression by real-time qPCR; type: cell-based
AR [7] = biological target: AR (Homo sapiens, UniProt P15121); test: Kinetic study, Lineweaver–Burk plot, AR; type: biochemical; conditions: alkannin 0-20 μM
Procedure, shortened: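 Recombinant human aldose reductase in 0.05 M sodium phosphate, pH 6.2, with 0.3 mM NADPH and DL-glyceraldehyde substrate, at several test-compound concentrations. Activity followed as the fall in NADPH absorbance at 340 nm over 4 min. Inhibition type assigned from a Lineweaver–Burk double-reciprocal plot; mean ± SEM of triplicate experiments.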

PTP1B [8] = biological target: T1, PTP1B (Homo sapiens, UniProt P18031); test: Kinetic study, Lineweaver–Burk plot, PTP1B; type: biochemical; conditions: alkannin 0-20 μM
T1 sequence (P18031 1-435): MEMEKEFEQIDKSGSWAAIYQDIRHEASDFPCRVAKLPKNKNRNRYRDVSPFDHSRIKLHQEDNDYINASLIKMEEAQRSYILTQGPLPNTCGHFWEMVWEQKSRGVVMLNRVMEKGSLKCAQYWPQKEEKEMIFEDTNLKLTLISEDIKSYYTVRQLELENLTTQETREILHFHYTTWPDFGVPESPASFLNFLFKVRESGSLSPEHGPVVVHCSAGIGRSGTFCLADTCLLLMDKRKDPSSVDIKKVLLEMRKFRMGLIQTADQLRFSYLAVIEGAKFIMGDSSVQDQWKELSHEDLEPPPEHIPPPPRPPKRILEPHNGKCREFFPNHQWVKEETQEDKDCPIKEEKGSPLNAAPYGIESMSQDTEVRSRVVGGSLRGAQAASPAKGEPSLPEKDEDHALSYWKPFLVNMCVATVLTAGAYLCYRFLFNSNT
Procedure, shortened: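 Recombinant human PTP1B (0.5 units in PTP1B reaction buffer) preincubated with the test compound at several concentrations for 10 min at 37 °C. pNPP substrate then added and incubated 15 min at 37 °C; reaction stopped with 10 M NaOH and read at 405 nm. Inhibition type taken from a Lineweaver–Burk plot; mean ± SEM, triplicate experiments.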

IR-HepG2 cells = test: 2-NBDG glucose uptake in insulin-resistant HepG2 cells; type: cell-based; conditions: 24 h treatment, concentration-dependent
Procedure, shortened: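 Insulin resistance induced in confluent HepG2 (5 × 10³ cells/well; MEM, 10% FBS, 37 °C, 5% CO2) with 1 μM insulin for 24 h. Test compound added at several concentrations below 50 μM for 24 h, then 1 μM insulin for 30 min and 50 μM 2-NBDG for 30 min. Cells washed with ice-cold PBS; fluorescence read at ex 485/em 528 nm. Uptake expressed relative to untreated normal HepG2 (100%); mean ± SEM, triplicate.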

HepG2 cells [9] = conditions: up to 40 μM; ref Xue et al.; cited from earlier work
PTP1B [10] = biological target: T1, PTP1B; test: PTP1B inhibitory activity with pNPP substrate; type: biochemical
[11] = biological target: Recombinant human aldose reductase (Homo sapiens, UniProt P15121); test: AR activity assay; type: biochemical
AR [12] = conditions: cited from earlier work; remark: listed apart in the source

## O=c1c(O)c(-c2ccc(O)c(O)c2)oc2cc(O)cc(O)c12 [Quercetin]
AR [1]; at a dose of 10 μM
  AR inhibition: 95%
AR [1]
  manner of AR inhibition: noncompetitive
Polyol pathway
  reduction in the accumulation of xylitol: 80%
Human lens AR
  inhibition of human lens AR: 50%

## O=C(O)[C@H]1O[C@@H](Oc2c(-c3ccc(O)c(O)c3)oc3cc(O)cc(O)c3c2=O)[C@H](O)[C@@H](O)[C@@H]1O [quercetin-3-O-β-D-glucuronide]
PTP1B [2]
  IC50 PTP1B inhibitory activity: 7.39 ± 1.15 µg/mL (≈ 15.4 µM)

## CC(C)=CCc1c(-c2ccc(O)cc2O)oc2c([C@H]3C=C(C)C[C@@H](c4ccc(O)cc4O)[C@@H]3C(=O)c3ccc(O)cc3O)c(O)cc(O)c2c1=O [kuwanon G]
PTP1B [3]
  type of PTP1B enzyme inhibition: mixed-type

## CC1=C[C@H]2c3c(O)cc(-c4cc5ccc(O)cc5o4)cc3O[C@@]3(c4ccc(O)cc4O)Oc4cc(O)ccc4[C@H](C1)[C@@H]23 [mulberrofuran G]
PTP1B [3]
  type of PTP1B enzyme inhibition: mixed-type

## COc1cc(/C=C/C(=O)CC(=O)/C=C/c2ccc(O)c(OC)c2)ccc1O [curcumin]
AR [4]
  IC50: 6.8 µM
Human recombinant AR
  manner of inhibition of human recombinant AR: noncompetitive

## CC(C)=CC[C@H](O)C1=CC(=O)c2c(O)ccc(O)c2C1=O [Alkannin]
C57BL/KsJ-db/db mice
  effect on liver injury and inflammation in diabetic mice: protective role
HepG2 cells [5]
  cytotoxicity on normal HepG2 cells (MTT): insignificant cytotoxicity
[6]
  PTP1B mRNA expression: significantly reduced
AR [7]
  type of inhibition of AR: mixed-inhibition
PTP1B [8]
  type of inhibition of PTP1B: mixed-inhibition
IR-HepG2 cells
  insulin-stimulated 2-NBDG uptake: significantly enhanced
HepG2 cells [9]
  effect in HepG2 cells pretreated with palmitic acid: protective role
PTP1B [10]
  IC50: 19.5 µM
[11]
  IC50: 22.8 µM

## O=C(O)[C@H]1O[C@@H](Oc2c(-c3cc(O)c(O)c(O)c3)oc3cc(O)cc(O)c3c2=O)[C@H](O)[C@@H](O)[C@@H]1O [myricetin-3-O-β-Dglucuronide]
PTP1B [2]
  IC50 PTP1B inhibitory activity: 9.47 ± 3.31 µg/mL (≈ 19.2 µM)

## O=C1C=C(O)C(=O)C=C1O [2,5-dihydroxy-p-benzoquinone]
AR [12]
  manner of AR inhibition: noncompetitive

## Cc1cc2c3c(c1)-c1c(O)cc(-c4cc5ccc(O)cc5o4)cc1OC3(c1ccc(O)cc1O)Oc1cc(O)ccc1-2 (stereo not drawn) [albanol B]
PTP1B [3]
  type of PTP1B enzyme inhibition: mixed-type
